Activity and logP data for ten compounds are collected here from ChEMBL document CHEMBL1152787, “Search for MDR modulators: design, syntheses and evaluations of N-substituted acridones for interactions with p-glycoprotein and Mg2+” (Bioorg Med Chem, 2009).

The target in series [1] is T1, ATP-dependent translocase ABCB1 (Homo sapiens, UniProt P08183). Kind of series: Inhibition of P-gp ATPase activity in […] DC-3F/ADX cells assessed as increase in basal activity measured by NADH level at 0.05 uM by spectrophotometric method. The series is classed as cell-based. Set-up: scale not given: the % may be the effect or the level left. To be noted: Chinese hamster. An outline of the steps:
(§1)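 P-gp basal MgATP hydrolysis in vesicle suspension, monitored continuously by spectrophotometry. ADP formation is coupled through phosphoenolpyruvate→pyruvate→lactate with NADH→NAD+ conversion, read as NADH absorbance at 340 nm in a 96-well plate. Compound stocks of 0.5, 5 and 50 µM give final well concentrations of 0.05, 0.5 and 5 µM. Run in triplicate.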

For series [2], the target named is T1, ATP-dependent translocase ABCB1. Kind of series: Inhibition of P-gp ATPase activity in […] DC-3F/ADX cells assessed as increase in basal activity measured by NADH level at 0.5 uM by spectrophotometric method. In kind it is cell-based. Set-up: scale not given: the % may be the effect or the level left. To be noted: Chinese hamster. The gist of the method: as §1

Series [3] can be described thus: Lipophilicity, log P of the compound. To be noted: octanol/water. The series is classed as physicochemical.
The target of series [4] is T1, ATP-dependent translocase ABCB1. In words: Inhibition of P-gp ATPase activity in […] DC-3F/ADX cells assessed as increase in basal activity measured by NADH level at 5 uM by spectrophotometric method. The series is classed as cell-based. Set-up: scale not given: the % may be the effect or the level left. Conditions: Chinese hamster. An outline of the steps:
as §1

T1 sequence (P08183 whole entry): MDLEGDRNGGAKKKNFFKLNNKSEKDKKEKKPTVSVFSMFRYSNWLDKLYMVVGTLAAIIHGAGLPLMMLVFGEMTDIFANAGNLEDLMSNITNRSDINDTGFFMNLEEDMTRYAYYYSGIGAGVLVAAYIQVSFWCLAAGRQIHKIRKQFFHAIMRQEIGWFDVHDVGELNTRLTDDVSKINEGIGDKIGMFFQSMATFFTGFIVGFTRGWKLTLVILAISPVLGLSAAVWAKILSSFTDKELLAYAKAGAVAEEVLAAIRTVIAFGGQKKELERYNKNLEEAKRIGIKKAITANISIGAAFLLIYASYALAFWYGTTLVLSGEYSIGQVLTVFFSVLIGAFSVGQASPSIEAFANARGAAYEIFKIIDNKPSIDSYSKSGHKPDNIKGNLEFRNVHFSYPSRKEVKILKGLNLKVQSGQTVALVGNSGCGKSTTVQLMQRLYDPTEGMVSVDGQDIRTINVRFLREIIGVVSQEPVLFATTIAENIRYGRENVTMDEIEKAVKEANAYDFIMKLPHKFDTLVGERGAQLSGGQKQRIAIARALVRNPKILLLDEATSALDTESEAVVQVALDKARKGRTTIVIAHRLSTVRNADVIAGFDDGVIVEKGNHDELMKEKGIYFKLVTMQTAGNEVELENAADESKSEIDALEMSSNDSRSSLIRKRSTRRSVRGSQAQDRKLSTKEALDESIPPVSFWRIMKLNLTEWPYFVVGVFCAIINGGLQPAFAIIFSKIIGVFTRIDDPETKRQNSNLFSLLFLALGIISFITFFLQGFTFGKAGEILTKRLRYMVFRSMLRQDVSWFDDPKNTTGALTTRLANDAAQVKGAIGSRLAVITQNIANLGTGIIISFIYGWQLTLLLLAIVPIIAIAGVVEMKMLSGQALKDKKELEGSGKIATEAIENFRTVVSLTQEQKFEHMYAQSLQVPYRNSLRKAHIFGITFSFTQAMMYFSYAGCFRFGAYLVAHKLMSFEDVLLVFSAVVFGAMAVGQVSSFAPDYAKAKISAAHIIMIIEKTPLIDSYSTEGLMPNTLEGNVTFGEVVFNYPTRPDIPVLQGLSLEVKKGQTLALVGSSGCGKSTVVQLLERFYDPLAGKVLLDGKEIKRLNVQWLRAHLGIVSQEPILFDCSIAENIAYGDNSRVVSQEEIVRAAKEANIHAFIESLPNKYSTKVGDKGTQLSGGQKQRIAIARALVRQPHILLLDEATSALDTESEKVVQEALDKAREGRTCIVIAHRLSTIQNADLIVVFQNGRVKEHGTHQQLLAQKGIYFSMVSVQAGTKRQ

Consider `O=c1c2ccccc2n(CC(O)CN2CCCCC2)c2ccccc12` (configuration not stated), for which the Activity in series [1] is listed as 33%; in series [2], 40%; in series [4] it was 44%. Moreover, in series [3], the logP (as a rule, the decadic logarithm of the partition coefficient of the neutral form, usually between octanol and water) is 2.14.
Turning to `CCCNCC(O)COc1ccccc1C(=O)CCc1ccccc1` (configuration not stated) [PROPAFENONE], the results for the Activity in series [2] and in series [4] were 31% and 40%, respectively.
For `O=c1c2ccccc2n(CC(O)CN2CCC(N3CCCCC3)CC2)c2ccccc12` (configuration not stated), the Activity in series [1] worked out at 25%; in series [2], 32%; in series [4], 31%. The compound also displayed a logP in series [3] of 2.56.
With `CC(=O)[C@H]1CC[C@H]2[C@@H]3CCC4=CC(=O)CC[C@]4(C)[C@H]3CC[C@]12C` [PROGESTERONE], the Activity is reported as 30% in series [2] and 34% in series [4].
Take `O=c1c2ccccc2n(CC(O)CN2CCCC2)c2ccccc12` (configuration not stated): the Activity in series [1] is reported as 31%; in series [2], 34%; in series [4], 38%. Moreover, in series [3], the logP worked out at 1.73.
Turning to `CCN(CC)CC(O)Cn1c2ccccc2c(=O)c2ccccc21` (configuration not stated), the Activity in series [1] was determined as 29%; in series [2], 32%; in series [4] it was 36%. Moreover, the logP in series [3] is 1.98.
As to `CC[C@]1(O)C[C@@H]2CN(CCc3c([nH]c4ccccc34)[C@@](C(=O)OC)(c3cc4c(cc3OC)N(C)[C@H]3[C@@](O)(C(=O)OC)[C@H](OC(C)=O)[C@]5(CC)C=CCN6CC[C@]43[C@@H]65)C2)C1` [VINBLASTINE], the Activity is on record as 31% in series [2] and 35% in series [4].
For the compound `CC(C)N(CC(O)Cn1c2ccccc2c(=O)c2ccccc21)C(C)C` (configuration not stated), the results for the Activity in series [1], in series [2] and in series [4] were 18%, 21% and 28%, respectively. Besides, the logP in series [3] was determined as 2.58.
For `O=c1c2ccccc2n(CC(O)CN2CCOCC2)c2ccccc12` (configuration not stated), the Activity in series [1] is given as 24%; in series [2], 27%; in series [4] it was 30%. This compound also yielded a logP in series [3] of 1.08.
Regarding `COc1ccc(CCN(C)CCCC(C#N)(c2ccc(OC)c(OC)c2)C(C)C)cc1OC` (configuration not stated) [VERAPAMIL], the Activity in series [2] is on record as 30%; in series [4] it was 33%.
